# Beta cell apopt = beta cell apoptosis inhibition. INS-1E cytokine-induced death, ATP luminescence, 48 h; percent of positive-control rescue, neutral wells zero. protection from apoptosis, % (test concentration not listed). actives 0.8% (n = 300,000);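 active = Every replicate reaches about 75%, or at least half do and their mean reaches it too, limit read from the data; inconclusive = At least half of replicates reach the limit but their mean does not; inactive = Under half of replicates reach the limit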;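 also: 0% = cytokine-treated negative control wells and 100% = positive control rescue; higher means more ATP so stronger rescue from cytokine killing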
# Mot1-301 SUMO = blocks SUMOylation pathway, rescuing yeast Mot1-301 growth. S. cerevisiae Mot1-301 growth rescue, ATP luminescence, 38.5C; percent above DMSO median, 100 means doubled. AID 2716. growth rescue, % at 18.8 µM. actives 1% (n = 320,000);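 active = every valid replicate shows activation above 250% relative to neutral control wells; inactive = the rest, any valid replicate at or below 250%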;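 also: OY570 slx delta 5 strain wells were the positive control but not used for scaling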
# CSC inhib = blocks cancer stem cells; cancer stem cell-like cells viability, luminescence; inhibition, % at 7.5 µM; actives 1.1% (n = 300,000); AID 2717; in the data active = inhibition above about 75%; inconclusive = no clear call, values can overlap the other calls; tested in HMLE shEcad cells
# WT yeast gro inh = growth inhibition of WT yeast, mitochondrial fusion screen; mitochondrial fusion phenotypic screen, WT strain; inhibition, % at 10 µM; actives 2.1% (n = 190,000); AID 1362; in the data active = inhibition above about 58%; tested in S. cerevisiae
# T cruzi inh = blocks replication of Trypanosoma cruzi; T. cruzi beta-gal in NIH3T3, luminescence, 90 h; inhibition, % (concentration not given with the values); actives 1.4% (n = 300,000); AID 1885;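 active = mean inhibition across valid replicates above about 55%, limit read from the data; inconclusive = mean below that limit but half or more replicates reach it; inactive = mean below it, under half of replicates reach it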;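 also: signal also drops with host cell toxicity which is not excluded here; 0% = plate median of DMSO wells and 100% = zero luminescence signal; higher percent means less beta-gal luminescence so fewer parasites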
#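 Read-out: Parasite load inhibition, % | Test system: Mouse NIH/3T3 fibroblasts infected with β-gal-expressing T. cruzi Tulahuen C4 | Amount: 5,000 cells/well | Medium: DMEM, 2% fetal bovine serum | Signal: GalScreen β-gal luminescence, detergent lysis, 60 min | Timing: 3 h attach, ≥90 h co-culture | Also added: Tulahuen C4 trypomastigotes, 5000/well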
# Efflux pump inh = antifungal efflux pump inhibition, Nile Red retention; S. cerevisiae Candida pump triplex; inhibition, % at 10 µM; actives 0.44% (n = 330,000);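 active = plate passing quality check with inhibition over a set limit, or well fluorescence over plate mean plus 4 SD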;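 also: Nile Red retained in pooled yeast measured as flow cytometry median fluorescence; 0% = buffer negative control and 100% = Enniatin B positive control; higher means more Nile Red kept so more efflux inhibition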
# Starred values were filed as active, the others as inactive; ? = inconclusive; . = no result shown. This is a sample that favours compounds with a hit; in the whole collection about 4.8% have one here.
SMILES,Beta cell apopt,Mot1-301 SUMO,CSC inhib,WT yeast gro inh,T cruzi inh,Efflux pump inh
Cc1cc(N2CCC(C)CC2)nc(-c2ccccc2O)n1,9,6,12,.,4,0
O=S(=O)(Nc1ccc2oc(-c3ccccc3)nc2c1)c1ccccc1,2,-31,8,1,-12,0
O=C(NC(=S)Nc1ccc(Cl)cn1)C(c1ccccc1)c1ccccc1,1,-1,67,72*,17,0
Cc1ccc(-n2cc(CNCCc3cscn3)c(-c3ccc(F)cc3)n2)cc1,.,228,-8,69*,34,0
CC(C)C[C@@H](CO)N1CCN(Cc2ccc(Br)cc2)CCC1=O,5,6,-3,.,-7,0
Cc1ccc(C(=O)CCC(=O)N2CCN(C(=O)c3ccco3)CC2)cc1,3,5,13,-5,-10,0
COc1ccc(OC)c(Nc2nc(NCCO)c3ccccc3n2)c1,15,-4,-2,.,56*,0
CN(C)CCCNc1ncc(C(F)(F)F)cc1Cl,2,-14,-16,-11,63*,0
O=C(/C=C/c1ccc(F)cc1)c1ccccc1Br,-11,-37,108*,81,-20,0
CCCCSCCCNC(=S)Nc1ccccc1C,16,-8,6,73*,-3,0
CCOc1ccc(CN2CCN(Cc3nc(C(C)C)cs3)CC2CCO)cc1 (configuration not stated),4,-5,-2,-6,58*,0
O=C(O)c1ccc2nc(-c3ccccc3)c(-c3ccccc3)nc2c1,-4,5,-5,-4,4,0
CC(C)(C)c1ccc(Oc2ccc(NC(=O)C3CC=CCC3C(=O)O)cc2)cc1 (configuration not stated),2,87,80*,-9,-11,0
CCCCNC(=O)O[C@@H]1C[C@H]2CCC(=O)N3CC[C@@H](C1)[C@@H]23,3,247,7,.,-23,0
CC(=O)c1c(C)[nH]c(C(=O)OCc2cccc(Cl)c2)c1C,75*,-1,24,44,21,0
CC(NS(C)(=O)=O)C(c1cccs1)N1CCN(c2ccc(F)cc2)CC1 (configuration not stated),-2,33,.,0,-40,0
COc1ccc(CC(=O)Nc2cccc(-c3nnc(-c4cccc(C)c4)o3)c2)cc1OC,106*,-4,63,30,26,0
CC(OC(=O)[C@@H]1CCCN1C(=O)c1cccs1)C(=O)Nc1cccc([N+](=O)[O-])c1 (some centres not stated),-2,-15,-2,.,.,0
COc1ccc(C(C(=O)NC2CCCC2)N(C(=O)c2snc(-c3ccc(F)cc3)c2N)c2ccc(OC)cc2)cc1 (configuration not stated),15,-39,-9,4,60*,0
COc1ccc2sc(N(CCCN(C)C)C(=O)c3ccc(S(=O)(=O)N4CCCc5ccccc54)cc3)nc2c1,.,-1,3,.,62*,0
O=[N+]([O-])c1cccc(/C=N/n2cnnc2)c1,82*,4,-1,.,-3,0
Cc1ccc(Nc2ccc([N+](=O)[O-])nc2[N+](=O)[O-])cc1,13,60,-8,7,62*,0
COc1ccc(-c2nc(-c3ccc(NC(=O)c4ccc(Br)o4)cc3)no2)cc1OC,.,6,79*,-27,13,0
CC(=O)Nc1ccc(C(=O)NCC2CCCCC2)cc1,3,65,-6,.,-1,1
CN(CC(=O)Nc1ccc(F)cc1)C(=O)Cn1nnc(-c2ccccc2)n1,-1,11,-1,.,-13,0
SMILES,Beta cell apopt,Mot1-301 SUMO,CSC inhib,WT yeast gro inh,T cruzi inh,Efflux pump inh
CC1CC(C)CN(C(=O)C2CCC(CNS(=O)(=O)c3ccccc3)CC2)C1 (configuration not stated),-4,7,4,.,4,0
Cc1cc(Cl)c(OCCOCCN2CCN(C)CC2)c(Br)c1,0,-21,58,.,59*,0
Cc1cc(C)cc(N(C(=O)C(F)(F)F)C(C(=O)NC2CCCCC2)c2cccs2)c1 (configuration not stated),.,-19,.,4,-3,0
COC(=O)c1ccc(CN2CCCC(C(=O)c3ccccc3OC)C2)cc1 (configuration not stated),-7,199,-5,.,22,0
O=C(c1ccc([N+](=O)[O-])o1)N1CCN(c2nc3c(F)cc(F)cc3s2)CC1,57,150,7,.,56*,0
Cc1n[nH]c(C)c1S(=O)(=O)Nc1ccc2c(c1)OCCO2,.,11,-11,-7,-15,0
COc1cc2c(O)c3c(c(-c4ccc5c(c4)OCO5)c2cc1OC)C(=O)OC3,54,0,91*,-3,57*,0
COC(=O)c1c(NC(=O)COc2ccc(Cl)cc2)sc2c1CC(C)(C)NC2(C)C,102*,7,10,.,65*,0
CCOc1ccc(N2C(=O)CSC23CCCCC3)cc1,2,-4,5,-7,3,0
COc1ccc(NC(=S)Nc2ccc(OCc3ccccc3)cc2)c(OC)c1,.,27,.,67*,1,0
CCNC(=O)NC(=O)COC(=O)CCCSc1nc2ccccc2s1,-2,4,2,-6,-1,0
Cc1ccccc1NC(=S)N(Cc1cccs1)C1CCCC1,-6,-1,-7,13,-13,0
O=c1c2cc(O)c(O)cc2oc2cc(O)c(C3OC(CO)C(O)C(O)C3O)c(O)c12 (configuration not stated),0,-10,-1,.,-20,0
FC(F)(F)c1ccc2c(c1)[nH]c(=S)n2C1CC1,-6,-11,4,18,-4,0
COc1ccc(OC)c(S(=O)(=O)Nc2ccc(Oc3ccccc3)cc2)c1,17,-11,-18,63*,-30,0
COC(=O)c1c(NC(=O)c2ccccc2)sc(Cc2ccccc2)c1C,3,-17,0,68*,26,0
CN(c1ccccc1)S(=O)(=O)c1ccc(Cl)c(C(=O)Nc2ccc(-c3nc4ccccc4[nH]3)cc2)c1,5,9,44,-24,57*,1
CCN(Cc1ccncc1)C(=O)c1cc(COc2ccc(F)cc2F)on1,.,.,.,.,16,0
O=C(O)C1Sc2[nH]c(=O)sc2C2c3cc(Cl)ccc3OC(=O)C12 (configuration not stated),-5,3,-2,-7,-23,0

# Assay outcomes deposited in PubChem BioAssay by several laboratories.
